How the values were obtained:
HPAepiC cells = assay: ROS-induced cell death; assay type: cell-based; details: 50 μM H2O2 in HPAepiC cells; 10 μM ebselen/EBs, NAC 10 mM, 24 h
How it was run: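 HPAepiC cells were exposed to 50 μM H₂O₂ for 1 h, then washed three times with fresh medium. Medium with 10 μM test compound or 10 mM NAC was added for 24 h before cell death was assessed.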

[1] = test system: intracellular reactive oxygen species (ROS) in HPAepiC cells; assay: Intracellular ROS measurement with DCFH-DA after H2O2; assay type: cell-based; details: 50 μM H2O2 in HPAepiC cells; 10 μM ebselen/EBs, NAC 10 mM
How it was run: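 HPAepiC cells were cultured 24 h in 35-mm dishes, exposed to 50 μM H₂O₂ for 1 h and washed three times. They were then given 10 μM test compound for 24 h, with 10 mM NAC as positive control. Cells were loaded with 10 μM DCFH-DA for 30 min at 37 °C in the dark, washed with PBS and imaged confocally (Ex 488 nm, Em 520–570 nm). Relative fluorescence intensity was scored.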

SARS-CoV-2 Mpro [2] = target: T1, SARS-CoV-2 Mpro (Severe acute respiratory syndrome coronavirus 2, UniProt P0DTD1); assay type: binding
SARS-CoV-2 Mpro [3] = target: T1, SARS-CoV-2 Mpro; assay: HPLC assay for inhibition of Mpro; assay type: biochemical; details: 0.3 μM compound, Mpro 0.2 μM; about 70% hydrolysis with Mpro alone
SARS-CoV-2 virus = assay type: cell-based; details: read-out: IC50 of inhibition of SARS-CoV-2 viral replication
SARS-CoV-2 Mpro [4] = target: T1, SARS-CoV-2 Mpro; assay: biochemical; details: read-out: %Inhibition @0.3 μM

Row | Compound | ROS induced cell death (HPAepiC cells) | intracellular ROS level (DCFH-DA fluorescence) [1] | covalent binding to Mpro (peptide modified) (SARS-CoV-2 Mpro [2]) | substrate hydrolysis (SARS-CoV-2 Mpro [3]) | IC50 (SARS-CoV-2 virus) | inhibition at 0.3 µM (SARS-CoV-2 Mpro [4])
1 | O=c1c2ccccc2[se]n1-c1ccccc1 [Ebselen] | dramatically decreased | dramatically decreased | identified to bind to ebselen | 30% | 24.6 µM | 61.2 ± 0.76%
2 | CC(=O)N[C@@H](CS)C(=O)O [NAC, N-Acetyl-L-cysteine] | reversed the cytotoxicity induced by ROS | scavenged the intracellular ROS |  |  |  | 

— PMC8556866 (Bioorganic Chemistry, 2021)
